According to ChEMBL document CHEMBL1128473, “[(Biaryloxy)alkyl]isoxazoles: picornavirus inhibitors” (J Med Chem, 1995):
Values after ≈ are worked out from the molar mass of the structure shown. Each block holds one compound with its values, some of them ahead of it.

Assays:
Format in all cases: functional
Human rhinovirus sp. [1] = assay: Concentration inhibiting 50% of the serotypes tested to 50% of the viral concentration of untreated controls following 72 hr of exposure
In short: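 Tissue culture infectious dose (TCID50) assay against a panel of 10 human rhinovirus serotypes. For each serotype, the viral concentration was compared with untreated controls after 72 h of compound exposure. MIC50 is the compound concentration at which half of the serotypes tested are reduced to 50% of the untreated-control viral concentration.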

Human rhinovirus sp. [2] = assay: Minimum inhibitory concentration on HRV serotype 15
Human rhinovirus sp. [3] = assay: Minimum inhibitory concentration on HRV serotype 16
Human rhinovirus sp. [4] = assay: Minimum inhibitory concentration on HRV serotype 19
Human rhinovirus sp. [5] = assay: Minimum inhibitory concentration on HRV serotype 64
Human rhinovirus sp. [6] = assay: Minimum inhibitory concentration on HRV serotype 66
Human rhinovirus sp. [7] = assay: Minimum inhibitory concentration on HRV serotype 67
Human rhinovirus sp. [8] = assay: Minimum inhibitory concentration on HRV serotype 68
Human rhinovirus sp. [9] = assay: Minimum inhibitory concentration on HRV serotype 71
Human rhinovirus sp. [10] = assay: Minimum inhibitory concentration on HRV serotype 73
Human rhinovirus sp. [11] = assay: Minimum inhibitory concentration on HRV serotype 75
Human rhinovirus sp. [12] = assay: Minimum inhibitory concentration on HRV serotype 76
In short: (§1)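 Tested in a tissue culture infectious dose (TCID50) assay with 72 h compound exposure. Activity is read as the concentration that holds virus to 50% of the titer of untreated controls.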

Human rhinovirus sp. [13] = assay: Minimum inhibitory concentration on HRV serotype 78; in short: as §1
Human rhinovirus sp. [14] = assay: Minimum inhibitory concentration on HRV serotype 79; in short: as §1
Human rhinovirus sp. [15] = assay: Minimum inhibitory concentration on HRV serotype 80; in short: as §1
Human rhinovirus sp. [16] = assay: Minimum inhibitory concentration on HRV serotype 81; in short: as §1
Human rhinovirus sp. [17] = assay: Minimum inhibitory concentration on HRV serotype 82; in short: as §1
Human rhinovirus sp. [18] = assay: Minimum inhibitory concentration on HRV serotype 83; in short: as §1
Human rhinovirus sp. [19] = assay: Minimum inhibitory concentration on HRV serotype 84; in short: as §1
Human rhinovirus sp. [20] = assay: Minimum inhibitory concentration on HRV serotype 85; in short: as §1
Human rhinovirus sp. [21] = assay: Minimum inhibitory concentration on HRV serotype 88; in short: as §1
Human rhinovirus sp. [22] = assay: Minimum inhibitory concentration on HRV serotype 89; in short: as §1
Human rhinovirus sp. [23] = assay: Minimum inhibitory concentration on HRV serotype 9; in short: as §1
Human rhinovirus sp. [24] = assay: Minimum inhibitory concentration on HRV serotype 90; in short: as §1
Human rhinovirus sp. [25] = assay: Minimum inhibitory concentration on HRV serotype 92; in short: as §1
Human rhinovirus sp. [26] = assay: Minimum inhibitory concentration on HRV serotype 96; in short: as §1
Human rhinovirus sp. [27] = assay: Minimum inhibitory concentration on HRV serotype T39; in short: as §1
Human rhinovirus sp. [28] = assay: Minimum inhibitory concentration on HRV serotype 100
Human rhinovirus sp. [29] = assay: Minimum inhibitory concentration on HRV serotype 36
Human rhinovirus sp. [30] = assay: Minimum inhibitory concentration on HRV serotype 38
Human rhinovirus sp. [31] = assay: Minimum inhibitory concentration on HRV serotype 39
Human rhinovirus sp. [32] = assay: Minimum inhibitory concentration on HRV serotype 40
Human rhinovirus sp. [33] = assay: Minimum inhibitory concentration on HRV serotype 43
Human rhinovirus sp. [34] = assay: Minimum inhibitory concentration on HRV serotype 44
Human rhinovirus sp. [35] = assay: Minimum inhibitory concentration on HRV serotype 46
Human rhinovirus sp. [36] = assay: Minimum inhibitory concentration on HRV serotype 47
Human rhinovirus sp. [37] = assay: Minimum inhibitory concentration on HRV serotype 49
Human rhinovirus sp. [38] = assay: Minimum inhibitory concentration on HRV serotype 50
Human rhinovirus sp. [39] = assay: Minimum inhibitory concentration on HRV serotype 51
Human rhinovirus sp. [40] = assay: Minimum inhibitory concentration on HRV serotype 55
Human rhinovirus sp. [41] = assay: Minimum inhibitory concentration on HRV serotype 56
Human rhinovirus sp. [42] = assay: Minimum inhibitory concentration on HRV serotype 57
Human rhinovirus sp. [43] = assay: Minimum inhibitory concentration on HRV serotype 58
Human rhinovirus sp. [44] = assay: Minimum inhibitory concentration on HRV serotype 61
Human rhinovirus sp. [45] = assay: Minimum inhibitory concentration on HRV serotype 62
Human rhinovirus sp. [46] = assay: Minimum inhibitory concentration on HRV serotype 63
Human rhinovirus sp. [47] = assay: Minimum inhibitory concentration on HRV serotype 20
Human rhinovirus sp. [48] = assay: Minimum inhibitory concentration on HRV serotype 21
Human rhinovirus sp. [49] = assay: Minimum inhibitory concentration on HRV serotype 22
Human rhinovirus sp. [50] = assay: Minimum inhibitory concentration on HRV serotype 24
Human rhinovirus sp. [51] = assay: Minimum inhibitory concentration on HRV serotype 25
Human rhinovirus sp. [52] = assay: Minimum inhibitory concentration on HRV serotype 28
Human rhinovirus sp. [53] = assay: Minimum inhibitory concentration on HRV serotype 29
Human rhinovirus sp. [54] = assay: Minimum inhibitory concentration on HRV serotype 30
Human rhinovirus sp. [55] = assay: Minimum inhibitory concentration on HRV serotype 32
Human rhinovirus sp. [56] = assay: Minimum inhibitory concentration on HRV serotype 33
Human rhinovirus sp. [57] = assay: Minimum inhibitory concentration on HRV serotype 34
Human rhinovirus sp. [58] = assay: Minimum inhibitory concentration on HRV serotype 1A
Human rhinovirus sp. [59] = assay: Minimum inhibitory concentration on HRV serotype 1B
Human rhinovirus sp. [60] = assay: Minimum inhibitory concentration on HRV serotype 2
Human rhinovirus sp. [61] = assay: Minimum inhibitory concentration on HRV serotype 11
Human rhinovirus sp. [62] = assay: Minimum inhibitory concentration on HRV serotype 35
Human rhinovirus sp. [63] = assay: Minimum inhibitory concentration on HRV serotype 7
Human rhinovirus sp. [64] = assay: Minimum inhibitory concentration on HRV serotype 23
Human rhinovirus sp. [65] = assay: Minimum inhibitory concentration on HRV serotype 53

MIC50 (Human rhinovirus sp. [1]): 0.76 µM (≈ 0.278 µg/mL)
SMILES: Cc1cc(CCCOc2c(C)cc(-c3ccc([N+](=O)[O-])cc3)cc2C)on1

MIC50 (Human rhinovirus sp. [1]): > 8.9 µM
SMILES: Cc1cc(CCCOc2c(C)cc(-c3cccc(C#N)c3)cc2C)on1

MIC50 (Human rhinovirus sp. [1]): 0.16 µM (≈ 0.0572 µg/mL)
SMILES: Cc1cc(CCCOc2c(C)cc(-c3ccc(F)c(F)c3)cc2C)on1

MIC (Human rhinovirus sp. [2]): 0.492 µg/mL (≈ 1.45 µM)
MIC (Human rhinovirus sp. [3]): 0.058 µg/mL (≈ 0.171 µM)
MIC (Human rhinovirus sp. [4]): 0.03 µg/mL (≈ 0.0884 µM)
MIC (Human rhinovirus sp. [5]): 0.07 µg/mL (≈ 0.206 µM)
MIC (Human rhinovirus sp. [6]): 0.161 µg/mL (≈ 0.474 µM)
MIC (Human rhinovirus sp. [7]): 0.118 µg/mL (≈ 0.348 µM)
MIC (Human rhinovirus sp. [8]): 0.009 µg/mL (≈ 0.0265 µM)
MIC (Human rhinovirus sp. [9]): 0.025 µg/mL (≈ 0.0737 µM)
MIC (Human rhinovirus sp. [10]): 0.049 µg/mL (≈ 0.144 µM)
MIC (Human rhinovirus sp. [11]): 0.037 µg/mL (≈ 0.109 µM)
MIC (Human rhinovirus sp. [12]): 0.009 µg/mL (≈ 0.0265 µM)
MIC (Human rhinovirus sp. [13]): 0.018 µg/mL (≈ 0.053 µM)
MIC (Human rhinovirus sp. [14]): 0.056 µg/mL (≈ 0.165 µM)
MIC (Human rhinovirus sp. [15]): 0.031 µg/mL (≈ 0.0913 µM)
MIC (Human rhinovirus sp. [16]): 0.125 µg/mL (≈ 0.368 µM)
MIC (Human rhinovirus sp. [17]): 0.187 µg/mL (≈ 0.551 µM)
MIC (Human rhinovirus sp. [18]): 0.004 µg/mL (≈ 0.0118 µM)
MIC (Human rhinovirus sp. [19]): 0.042 µg/mL (≈ 0.124 µM)
MIC (Human rhinovirus sp. [20]): 0.02 µg/mL (≈ 0.0589 µM)
MIC50 (Human rhinovirus sp. [1]): 0.11 µM (≈ 0.0373 µg/mL)
MIC (Human rhinovirus sp. [21]): 0.006 µg/mL (≈ 0.0177 µM)
MIC (Human rhinovirus sp. [22]): 0.012 µg/mL (≈ 0.0354 µM)
MIC (Human rhinovirus sp. [23]): 0.08 µg/mL (≈ 0.236 µM)
MIC (Human rhinovirus sp. [24]): 0.024 µg/mL (≈ 0.0707 µM)
MIC (Human rhinovirus sp. [25]): 0.014 µg/mL (≈ 0.0412 µM)
MIC (Human rhinovirus sp. [26]): 0.031 µg/mL (≈ 0.0913 µM)
MIC (Human rhinovirus sp. [27]): 0.035 µg/mL (≈ 0.103 µM)
MIC (Human rhinovirus sp. [28]): 0.12 µg/mL (≈ 0.354 µM)
MIC (Human rhinovirus sp. [29]): 0.009 µg/mL (≈ 0.0265 µM)
MIC (Human rhinovirus sp. [30]): 0.015 µg/mL (≈ 0.0442 µM)
MIC (Human rhinovirus sp. [31]): 0.078 µg/mL (≈ 0.23 µM)
MIC (Human rhinovirus sp. [32]): 0.033 µg/mL (≈ 0.0972 µM)
MIC (Human rhinovirus sp. [33]): 0.072 µg/mL (≈ 0.212 µM)
MIC (Human rhinovirus sp. [34]): 0.033 µg/mL (≈ 0.0972 µM)
MIC (Human rhinovirus sp. [35]): 0.058 µg/mL (≈ 0.171 µM)
MIC (Human rhinovirus sp. [36]): 0.021 µg/mL (≈ 0.0619 µM)
MIC (Human rhinovirus sp. [37]): 0.037 µg/mL (≈ 0.109 µM)
MIC (Human rhinovirus sp. [38]): 0.04 µg/mL (≈ 0.118 µM)
MIC (Human rhinovirus sp. [39]): 0.009 µg/mL (≈ 0.0265 µM)
MIC (Human rhinovirus sp. [40]): 0.003 µg/mL (≈ 0.00884 µM)
MIC (Human rhinovirus sp. [41]): 0.038 µg/mL (≈ 0.112 µM)
MIC (Human rhinovirus sp. [42]): 0.024 µg/mL (≈ 0.0707 µM)
MIC (Human rhinovirus sp. [43]): 0.013 µg/mL (≈ 0.0383 µM)
MIC (Human rhinovirus sp. [44]): 0.024 µg/mL (≈ 0.0707 µM)
MIC (Human rhinovirus sp. [45]): 0.154 µg/mL (≈ 0.454 µM)
MIC (Human rhinovirus sp. [46]): 0.139 µg/mL (≈ 0.41 µM)
MIC (Human rhinovirus sp. [47]): 0.019 µg/mL (≈ 0.056 µM)
MIC (Human rhinovirus sp. [48]): 0.009 µg/mL (≈ 0.0265 µM)
MIC (Human rhinovirus sp. [49]): 0.02 µg/mL (≈ 0.0589 µM)
MIC (Human rhinovirus sp. [50]): 0.036 µg/mL (≈ 0.106 µM)
MIC (Human rhinovirus sp. [51]): 0.077 µg/mL (≈ 0.227 µM)
MIC (Human rhinovirus sp. [52]): 0.14 µg/mL (≈ 0.412 µM)
MIC (Human rhinovirus sp. [53]): 0.03 µg/mL (≈ 0.0884 µM)
MIC (Human rhinovirus sp. [54]): 0.028 µg/mL (≈ 0.0825 µM)
MIC (Human rhinovirus sp. [55]): 0.098 µg/mL (≈ 0.289 µM)
MIC (Human rhinovirus sp. [56]): 0.019 µg/mL (≈ 0.056 µM)
MIC (Human rhinovirus sp. [57]): 0.02 µg/mL (≈ 0.0589 µM)
MIC (Human rhinovirus sp. [58]): 0.155 µg/mL (≈ 0.457 µM)
MIC (Human rhinovirus sp. [59]): 0.024 µg/mL (≈ 0.0707 µM)
MIC (Human rhinovirus sp. [60]): 0.009 µg/mL (≈ 0.0265 µM)
MIC (Human rhinovirus sp. [61]): 0.007 µg/mL (≈ 0.0206 µM)
MIC (Human rhinovirus sp. [62]): 0.021 µg/mL (≈ 0.0619 µM)
MIC (Human rhinovirus sp. [63]): 0.006 µg/mL (≈ 0.0177 µM)
MIC (Human rhinovirus sp. [64]): 0.046 µg/mL (≈ 0.136 µM)
MIC (Human rhinovirus sp. [65]): 0.889 µg/mL (≈ 2.62 µM)
SMILES: Cc1cc(CCCOc2c(C)cc(-c3ccc(F)cc3)cc2C)on1

MIC50 (Human rhinovirus sp. [1]): 0.26 µM (≈ 0.0901 µg/mL)
SMILES: Cc1cc(CCCOc2c(C)cc(-c3ccc(C#N)cc3)cc2C)on1
